Experimental data from different studies.
Compare with care: the assays were run in different laboratories. pIC50: −log10 of the molar value.
CNR1: Cannabinoid receptor 1 (CNR1, Homo sapiens, UniProt P21554)
PDE5A: cGMP-specific 3',5'-cyclic phosphodiesterase (PDE5A, Homo sapiens, UniProt O76074)
KDM1A: Lysine-specific histone demethylase 1A (KDM1A, Homo sapiens, UniProt O60341)
BMX: Cytoplasmic tyrosine-protein kinase BMX (BMX, Homo sapiens, UniProt P51813)
PFF0160c: Dihydroorotate dehydrogenase (quinone), mitochondrial (PFF0160c, Plasmodium falciparum, UniProt Q08210)
MEP1A: Meprin A subunit alpha (MEP1A, Homo sapiens, UniProt Q16819)
AURKB: Aurora kinase B (AURKB, Homo sapiens, UniProt Q96GD4)
PPO3: PPO3 (Agaricus bisporus, UniProt C7FF04)

| SMILES | target | effect on | mode | technique | notes | pIC50 |
| --- | --- | --- | --- | --- | --- | --- |
| CCCC[C@H](NC(=O)[C@H](C)c1c(C)[nH]c2ccc(O)cc12)c1ncc(-c2cc3ccccc3nc2OC)[nH]1 | CNR1 | cell-free assay | – | – | – | 5.01 |
| COc1ccc(C2=NN(C3CCCCCC3)C(=O)[C@@H]3CC=CC[C@H]23)cc1-c1ccc(C(N)=O)cc1 (relative stereo) | PDE5A | enzyme activity | inhibitor | – | – | < 5.00 |
| C#CCSc1nc(Sc2nnnn2-c2ccccc2)c2nnn(Cc3cccc(Cl)c3)c2n1 | KDM1A | enzyme activity | inhibitor | fluorescence | – | 7.13 |
| C=CC(=O)Nc1cc(Nc2nccc(Nc3cc(Cl)c(F)cc3C(C)(C)O)n2)c(OC)cc1N1CC[C@@H](N(C)C)C1 | BMX | enzyme activity | inhibitor | – | with preincubation | 5.64 |
| Cc1cc(Nc2ccc(Cl)cc2)n2nc(CN(C)C)nc2n1 | PFF0160c | enzyme activity | inhibitor | – | – | < 5.00 |
| CCCS(=O)(=O)Nc1ccc(F)c(C(=O)c2c[nH]c3ncc(Cl)cc23)c1F | Serine/threonine-protein kinase A-Raf (ARAF, Homo sapiens, UniProt P10398) | enzyme activity | inhibitor | – | lysate | 7.66 |
| Cc1cc(Nc2cccc(Cl)c2)n2nc(OCCN)nc2n1 | PFF0160c | enzyme activity | inhibitor | – | – | < 5.00 |
| O=C(CCN(Cc1ccncc1)Cc1ccc2c(c1)OCO2)NO | MEP1A | enzyme activity | inhibitor | – | – | 6.32 |
| CC[C@@H](C(=O)Nc1ccc(C(N)=O)c(F)c1)n1cc(OC)c(-c2cc(Cl)ccc2-n2cc(C(F)(F)F)nn2)cc1=O | Vitamin K-dependent protein C (PROC, Homo sapiens, UniProt P04070) | enzyme activity | inhibitor | – | – | < 5.00 |
| Cc1cc(Nc2ccc(S(F)(F)(F)(F)F)cc2)n2nc(CC(C)C)nc2n1 | PFF0160c | enzyme activity | inhibitor | – | – | < 5.00 |
| O=C(Nc1c[nH]nc1-c1nc2cc(CN3CCOCC3)ccc2[nH]1)NC1CC1 | AURKB | enzyme activity | inhibitor | mobility shift | – | 8.64 |
| Nc1nc(N)c(N=Nc2ccc([N+](=O)[O-])cc2)c(Cl)n1 | PPO3 | enzyme activity | inhibitor | absorbance | – | 4.43 |
| CC(C)(C)N1C(=O)[C@@H]2Cc3c([nH]c4ccccc34)[C@@H](c3cccnc3)N2C1=O | PDE5A | enzyme activity | inhibitor | FP | – | 6.74 |
| CCCCc1ccc(-c2ccc(-c3cc(C(=O)O)c4ccc(OC)cc4n3)o2)cc1 | Eukaryotic initiation factor 4A-I (EIF4A1, Homo sapiens, UniProt P60842) | ATPase activity | inhibitor | absorbance | – | < 3.82 |
| CNCCc1nc2nc(C)cc(Nc3ccc(Cl)cc3)n2n1 | PFF0160c | enzyme activity | inhibitor | – | – | < 5.00 |
| CCN1C(=O)[C@@H]2Cc3c([nH]c4ccccc34)[C@@H](c3cccnc3)N2C1=O | PDE5A | enzyme activity | inhibitor | FP | – | 6.82 |
| Cc1ccc(NC(=O)c2ccc(C)c(C(F)(F)F)c2)cc1C#Cc1nn(C2CCC(O)CC2)c2ncnc(N)c12 (stereo not drawn) | BMX | enzyme activity | inhibitor | radiometric | – | 7.68 |
| O=C(c1ccc2ccncc2c1)N1CCC2CC1CN2C(=O)c1n[nH]c(=O)c2ccccc12 (stereo not drawn) | Poly [ADP-ribose] polymerase 1 (PARP1, Homo sapiens, UniProt P09874) | enzyme activity | inhibitor | – | – | 5.85 |
| CC(C)(C)n1nc(-c2cnc3cc(OC4CC4)ccc3c2)c(C(N)=O)c1N | AURKB | cell-free assay | inhibitor | – | – | < 5.00 |
| COc1cc2c(cc1OC)-c1c/c(=N\c3c(C)cc(C)cc3C)n(C)c(=O)n1CC2 | PDE5A | enzyme activity | inhibitor | FP | – | 5.47 |
| CC(=O)Nc1ccc(N=Nc2c(N)nc(N)nc2N)cc1 | PPO3 | enzyme activity | inhibitor | absorbance | – | 4.53 |

| SMILES | target | effect on | mode | technique | notes | pIC50 |
| --- | --- | --- | --- | --- | --- | --- |
| COc1ccc2c(Oc3ccc4c(C(=O)Nc5ccccc5N)cccc4c3)ccnc2c1 | AURKB | enzyme activity | inhibitor | – | – | 8.05 |
| Cc1ccc(C(C)C)cc1NC(=O)COC(=O)/C=C/c1ccccc1 | PPO3 | enzyme activity | inhibitor | – | – | 6.11 |
| N#CC(C(=O)c1ccc(Cl)cc1Cl)=C1NC(=O)c2ccc(OCc3ccc4c(c3)OCO4)cc2N1 | Cytoplasmic dynein 1 heavy chain 1 (DYNC1H1, Homo sapiens, UniProt Q14204) | ATPase activity | inhibitor | – | – | 3.89 |
| COC(=O)[C@@H]1Cc2c([nH]c3ccccc23)[C@H](c2cccnc2)N1 | PDE5A | enzyme activity | inhibitor | FP | – | < 5.00 |
| COc1ccc(N=Nc2c(N)nc(N)nc2Cl)cc1 | PPO3 | enzyme activity | inhibitor | absorbance | – | 4.55 |
| Cc1ccc(C(C)C)cc1NC(=O)COC(=O)/C=C/c1ccc(O)cc1 | PPO3 | enzyme activity | inhibitor | – | – | 5.85 |
| CCOCc1nc(O)c(-c2nnc(Cc3ccc(Cl)cn3)o2)c(O)c1-c1c(OC)cccc1OC | CNR1 | ligand displacement | – | radioligand | – | < 4.52 |
| CNc1cc(Nc2ccc(C(F)(F)F)cc2)n2ncnc2n1 | PFF0160c | enzyme activity | inhibitor | – | – | 5.13 |
| Cc1ccc(C(C)C)cc1NC(=O)COC(=O)c1cccc(O)c1 | PPO3 | enzyme activity | inhibitor | – | – | 4.96 |
| CC1Cc2ccccc2N1C(=O)NCCCCN(C)[C@@H]1Cc2cccc3[nH]c(=O)n(c23)C1 (mixture of isomers) | 5-hydroxytryptamine receptor 2A (HTR2A, Homo sapiens, UniProt P28223) | ligand displacement | – | radioligand | – | 5.39 |
| O=C(CCN(Cc1ccc(Cl)cc1F)Cc1ccc(Cl)c(O)c1F)NO | MEP1A | enzyme activity | inhibitor | – | – | 6.67 |
| Cc1cc(Nc2cccc(Cl)c2)n2nc(OCCN(C)C)nc2n1 | PFF0160c | enzyme activity | inhibitor | – | – | < 5.00 |
| O=C1[C@H]2Cc3c([nH]c4ccccc34)[C@@H](c3cccnc3)N2C(=O)N1c1ccc(Cl)cc1 | PDE5A | enzyme activity | inhibitor | FP | – | 5.30 |
| CCCSc1nc(Sc2nnnn2C)c2nnn(C3CCCC3)c2n1 | KDM1A | enzyme activity | inhibitor | fluorescence | – | 6.38 |
| COc1cc(C[C@H]2C(=O)OC[C@@H]2Cc2ccc(OC)c(OC)c2)ccc1O | PDE5A | enzyme activity | inhibitor | – | – | < 4.70 |
| CNCCOc1nc2nc(C)cc(Nc3ccc(Cl)cc3)n2n1 | PFF0160c | enzyme activity | inhibitor | – | – | < 5.00 |
| CCC(=O)CCCCC[C@@H]1NC(=O)[C@H](C)N(C)C(=O)C[C@H](CC(C)C)NC(=O)[C@H](Cc2c[nH]c3ccccc23)NC1=O | Histone deacetylase 2 (HDAC2, Homo sapiens, UniProt Q92769) | enzyme activity | inhibitor | – | – | 7.40 |
| Cc1cc(Nc2ccc(C(F)(F)F)cc2)n2nc(OCCN(C)C)nc2n1 | PFF0160c | enzyme activity | inhibitor | – | – | < 5.00 |
| COC(=O)[C@H]1Cc2c([nH]c3ccccc23)[C@@H](c2ccc(OC)c(OC)c2)N1C(=O)CCl | PDE5A | enzyme activity | inhibitor | FP | – | < 5.00 |
| Cc1cc(Nc2ccc(Cl)cc2)n2nc(CCN)nc2n1 | PFF0160c | enzyme activity | inhibitor | – | – | < 5.00 |
| CCN1C(=O)[C@H]2Cc3c([nH]c4ccccc34)[C@@H](c3ccc(OC)c(OC)c3)N2C1=O | PDE5A | enzyme activity | inhibitor | FP | – | 5.29 |
